Test results reported in ChEMBL document CHEMBL5096209, “Structure-Activity Studies of 3,9-Diazaspiro[5.5]undecane-Based γ-Aminobutyric Acid Type A Receptor Antagonists with Immunomodulatory Effect” (J Med Chem, 2021).

Assays:
[1] = target: GABA-A receptor; anion channel; test: Displacement of [3H]-muscimol from rat brain cortex GABAA receptor assessed as inhibition constant incubated for 1 hr by top-counter microplate scintillation counter method; type: cell membranes, Membrane
[2] = Antagonist activity at recombinant human alpha6beta2delta GABAA receptor expressed in HEK293 Flp-In cells by FMP assay; type: cell-based, Flp-In-293
Method in brief: (§1)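 HEK293 Flp-In cells stably expressing human δ subunit, transiently transfected with human α and β subunits (1:1) to form αβδ receptors. Read-out is the FLIPR membrane potential dye ΔRFU, baseline to peak/plateau, with GABA EC80 as agonist. Four-parameter fit of concentration–inhibition curves gives IC50, from at least three independent experiments.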

[3] = target: T1, Gamma-aminobutyric acid receptor subunit alpha-4/beta-1/delta (Homo sapiens, UniProt O14764+P18505+P48169); test: Antagonist activity at recombinant human alpha4beta1delta GABAA receptor expressed in HEK293 Flp-In cells by FMP assay; type: cell-based, Flp-In-293; method in brief: as §1
[4] = target: T2, Gamma-aminobutyric acid receptor subunit alpha-1/beta-2/delta (Homo sapiens, UniProt O14764+P14867+P47870); test: Antagonist activity at recombinant human alpha1beta2delta GABAA receptor expressed in HEK293 Flp-In cells by FMP assay; type: cell-based, Flp-In-293; method in brief: as §1
T2 sequence (P14867 whole entry): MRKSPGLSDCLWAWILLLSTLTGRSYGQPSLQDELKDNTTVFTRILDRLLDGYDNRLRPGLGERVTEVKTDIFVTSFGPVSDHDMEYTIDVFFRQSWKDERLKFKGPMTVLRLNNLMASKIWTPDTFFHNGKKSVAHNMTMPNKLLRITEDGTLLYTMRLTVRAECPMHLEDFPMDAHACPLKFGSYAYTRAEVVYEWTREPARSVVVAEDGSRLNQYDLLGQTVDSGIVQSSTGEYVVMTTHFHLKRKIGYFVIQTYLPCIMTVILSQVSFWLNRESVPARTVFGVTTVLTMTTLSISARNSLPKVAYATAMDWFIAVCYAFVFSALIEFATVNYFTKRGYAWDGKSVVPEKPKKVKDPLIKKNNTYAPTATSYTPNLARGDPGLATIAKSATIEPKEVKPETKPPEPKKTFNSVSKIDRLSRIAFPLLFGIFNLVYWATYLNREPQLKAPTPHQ
T2 sequence (P47870 whole entry): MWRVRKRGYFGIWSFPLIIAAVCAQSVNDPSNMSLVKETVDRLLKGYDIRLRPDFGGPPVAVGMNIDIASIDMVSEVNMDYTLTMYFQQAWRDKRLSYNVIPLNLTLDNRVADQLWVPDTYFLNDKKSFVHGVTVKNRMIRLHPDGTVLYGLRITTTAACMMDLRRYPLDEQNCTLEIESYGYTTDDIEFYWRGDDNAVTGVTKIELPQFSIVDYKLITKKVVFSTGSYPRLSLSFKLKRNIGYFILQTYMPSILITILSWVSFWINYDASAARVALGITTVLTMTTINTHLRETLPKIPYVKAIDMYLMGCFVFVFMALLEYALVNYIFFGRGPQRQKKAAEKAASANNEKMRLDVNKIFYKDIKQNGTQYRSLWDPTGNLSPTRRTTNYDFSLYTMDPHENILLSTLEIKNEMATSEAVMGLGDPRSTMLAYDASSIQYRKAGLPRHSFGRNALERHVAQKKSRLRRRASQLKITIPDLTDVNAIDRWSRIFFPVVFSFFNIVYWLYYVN
T2 sequence (O14764 whole entry): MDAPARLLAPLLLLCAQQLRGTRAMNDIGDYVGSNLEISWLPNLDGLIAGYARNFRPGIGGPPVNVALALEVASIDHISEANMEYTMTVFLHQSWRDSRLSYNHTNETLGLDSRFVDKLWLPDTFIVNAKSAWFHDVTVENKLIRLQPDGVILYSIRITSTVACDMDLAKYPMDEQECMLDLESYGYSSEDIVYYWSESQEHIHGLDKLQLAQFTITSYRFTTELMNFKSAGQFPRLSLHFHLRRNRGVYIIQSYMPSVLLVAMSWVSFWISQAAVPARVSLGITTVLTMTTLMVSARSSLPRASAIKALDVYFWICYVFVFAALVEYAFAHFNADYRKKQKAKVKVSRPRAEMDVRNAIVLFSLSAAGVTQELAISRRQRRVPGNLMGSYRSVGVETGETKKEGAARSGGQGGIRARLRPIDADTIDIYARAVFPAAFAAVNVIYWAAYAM

[5] = Antagonist activity at human alpha6beta2delta GABAA receptor expressed in HEK293 Flp-In cells by FMP assay; type: cell-based, Flp-In-293; method in brief: as §1
[6] = target: T2, Gamma-aminobutyric acid receptor subunit alpha-1/beta-2/delta; test: Antagonist activity at human alpha1beta2delta GABAA receptor expressed in HEK293 Flp-In cells by FMP assay; type: cell-based, Flp-In-293; method in brief: as §1
[7] = target: T1, Gamma-aminobutyric acid receptor subunit alpha-4/beta-1/delta; test: Antagonist activity at human alpha4beta1delta GABAA receptor expressed in HEK293 Flp-In cells by FMP assay; type: cell-based, Flp-In-293; method in brief: as §1
[8] = target: T3, GABA-A receptor; alpha-1/beta-2/gamma-2 (Homo sapiens, UniProt P14867+P18507+P47870); test: Antagonist activity at human alpha1beta2gamma2 GABAA receptor expressed in HEK293 cells by FMP assay; type: cell-based
T3 sequence (P14867 whole entry): T2 sequence (P14867 whole entry)
T3 sequence (P47870 whole entry): T2 sequence (P47870 whole entry)
T3 sequence (P18507 whole entry): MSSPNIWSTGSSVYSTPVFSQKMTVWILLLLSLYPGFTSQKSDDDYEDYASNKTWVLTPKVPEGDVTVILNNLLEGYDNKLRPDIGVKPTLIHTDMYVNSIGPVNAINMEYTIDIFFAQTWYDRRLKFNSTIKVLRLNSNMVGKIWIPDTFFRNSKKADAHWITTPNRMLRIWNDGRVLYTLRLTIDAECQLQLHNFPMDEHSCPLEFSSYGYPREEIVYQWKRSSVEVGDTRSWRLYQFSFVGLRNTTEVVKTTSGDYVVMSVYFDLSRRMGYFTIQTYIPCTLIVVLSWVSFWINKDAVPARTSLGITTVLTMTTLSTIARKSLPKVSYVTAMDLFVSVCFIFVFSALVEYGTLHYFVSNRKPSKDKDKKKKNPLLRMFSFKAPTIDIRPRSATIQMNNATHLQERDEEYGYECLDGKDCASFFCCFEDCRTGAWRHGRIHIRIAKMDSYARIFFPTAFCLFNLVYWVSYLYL
Method in brief: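 Human αβγ2 receptors in HEK293 cells: α1β2γ2 stably expressed, other αβγ2 subtypes transiently transfected into HEK293 Flp-In background cells (α:β:γ 1:1:2). FLIPR membrane potential assay with ΔRFU baseline to peak/plateau and GABA EC80 as agonist. IC50 from a four-parameter fit, at least three independent experiments.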

[9] = test system: GABAA receptor α4β2δ (human); test: Antagonist activity at human alpha4beta2delta GABAA receptor expressed in HEK293 Flp-In cells by FMP assay
[10] = Homo sapiens, Flp-In-293, read-out: pIC50 (converted)

T1 sequence (P48169 whole entry, one chain of several): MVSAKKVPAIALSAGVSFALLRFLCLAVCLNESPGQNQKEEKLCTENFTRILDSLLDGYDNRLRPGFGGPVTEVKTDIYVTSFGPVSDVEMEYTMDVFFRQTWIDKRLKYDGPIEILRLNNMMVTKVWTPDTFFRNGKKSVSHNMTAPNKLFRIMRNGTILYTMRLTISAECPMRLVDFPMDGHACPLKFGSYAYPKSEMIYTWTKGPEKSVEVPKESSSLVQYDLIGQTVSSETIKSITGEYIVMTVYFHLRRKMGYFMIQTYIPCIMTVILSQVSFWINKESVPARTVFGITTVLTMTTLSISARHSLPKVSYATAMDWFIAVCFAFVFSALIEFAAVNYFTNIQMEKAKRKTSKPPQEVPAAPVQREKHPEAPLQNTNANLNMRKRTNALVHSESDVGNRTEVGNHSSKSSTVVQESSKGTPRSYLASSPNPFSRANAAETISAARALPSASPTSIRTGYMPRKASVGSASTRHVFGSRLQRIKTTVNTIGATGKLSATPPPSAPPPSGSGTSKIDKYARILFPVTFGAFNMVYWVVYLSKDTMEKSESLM
T1 sequence (P18505 whole entry, one chain of several): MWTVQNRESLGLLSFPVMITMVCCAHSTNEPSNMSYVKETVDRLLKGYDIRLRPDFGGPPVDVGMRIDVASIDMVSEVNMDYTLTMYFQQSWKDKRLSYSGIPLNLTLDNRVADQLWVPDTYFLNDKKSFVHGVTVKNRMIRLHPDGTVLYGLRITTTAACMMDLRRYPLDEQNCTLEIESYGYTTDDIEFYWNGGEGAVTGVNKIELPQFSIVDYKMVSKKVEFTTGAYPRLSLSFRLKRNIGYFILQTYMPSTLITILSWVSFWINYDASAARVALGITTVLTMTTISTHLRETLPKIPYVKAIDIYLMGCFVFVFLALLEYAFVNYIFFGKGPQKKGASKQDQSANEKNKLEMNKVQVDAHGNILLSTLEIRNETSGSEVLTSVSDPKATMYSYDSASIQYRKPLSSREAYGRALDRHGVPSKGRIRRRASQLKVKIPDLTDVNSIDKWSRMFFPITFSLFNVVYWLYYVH

Row | SMILES | Ki [1] | IC50 [2, 10] | IC50 ([2]; flp-in-293) | IC50 [3] | IC50 ([3]; read-out: pIC50 (converted)) | IC50 ([4]; read-out: pIC50 (converted)) | IC50 [5, 10] | IC50 ([5]; flp-in-293) | IC50 [6] | IC50 ([6]; read-out: pIC50 (converted)) | IC50 [7] | IC50 ([7]; read-out: pIC50 (converted)) | IC50 [8] | IC50 ([8]; read-out: pIC50 (converted)) | IC50 [9, 10] | IC50 ([9]; flp-in-293) | IC50 [4]
1 | O=C(Nc1cccc(C(=O)N2CCC3(CCNCC3)CC2)c1)c1cccs1 | 20 nM | 331 nM | 330 nM | 88 nM | 87.1 nM | 245 nM | – | – | – | – | – | – | – | – | – | – | –
2 | Cc1ccc(C(=O)N2CCC3(CCNCC3)CC2)cc1 | – | – | – | – | – | – | 8710 nM | 8870 nM | 13200 nM | 13200 nM | 1280 nM | 1260 nM | 10000 nM | 10000 nM | 2140 nM | 2150 nM | –
3 | CC(=O)Nc1cccc(C(=O)N2CCC3(CCNCC3)CC2)c1 | 560 nM | 4170 nM | 4130 nM | 1030 nM | 1020 nM | 6760 nM | – | – | – | – | – | – | – | – | – | – | 6680 nM
4 | Cc1cccc(C(=O)N2CCC3(CCNCC3)CC2)c1 | – | – | – | – | – | – | 1910 nM | 1950 nM | 4950 nM | 4900 nM | 195 nM | 182 nM | 2180 nM | 2190 nM | 251 nM | 250 nM | –
